A selection: hits, their analogues and other compounds. The true share with any hit is near 2.2%.
RanGTP-Impb inh: inhibitors of RanGTP-importin-beta interaction, primary screen, biochemical, FRET, CFP-Ran, YFP-importin-beta, homogeneous; cell-free CFP-Ran/YFP-importin-beta FRET ratio; 300,000 compounds, 1.1% hits; inhibition, % (test concentration not listed);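 active = more than half of the replicate wells show a fall in the fluorescence ratio signal beyond about 16%, limit read from the data, passing the limit was not always enough; inconclusive = exactly half of the replicate wells pass the set limit; inactive = fewer than half of replicates pass the limit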
Hck-Nef inh: inhibitors of human Hck kinase activated by Nef. P08631. Recombinant Hck-YEEI plus Nef, Z-Lyte FRET kinase assay. inhibition, % at 20 µM. 220,000 compounds, 0.68% hits. AID 463187;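 active = Hck-Nef kinase inhibition above about 50%, limit read from the data; inactive = inhibition below that limit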
Runt-CBFb FRET: Runt domain-CBFb interaction inhibition; Q01196+Q13951; Cerulean-Runt/Venus-CBFb FRET ratio 530/480, 1 h; inhibition, % at 20 µM; 220,000 compounds, 0.46% hits;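 active = inhibition over about 50% at 20 µM in the single-dose screen, limit read from the data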
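test system = Cerulean-Runt domain fusion protein, energy donor | probe or stimulus = Venus-CBFb binding partner, 100 nM | incubation = two 1 h room-temperature incubations shielded from light | detection = fluorescence energy transfer, 422 nm excitation, 530/480 nm emission | measure = loss of energy transfer signal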
PERK inh: blocks human PERK kinase; CHO PERK-DD fusion, SEAP luminescence translation reporter; inhibition, % at 5.6 µM; AID 1416; 220,000 compounds, 0.17% hits;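 active = inhibition above the mean inhibition of all tested compounds plus 3 SD, set separately per screening campaign, cut at about 2.9% in these data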;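 also: PERK kinase domain activated by AP20187 dimerizer at 100 nM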
Runt-SMMHC FRET: Runt domain-CBFb-SMMHC interaction inhibition. Q01196+Q13951. Cerulean-Runt/Venus-CBFb-SMMHC FRET ratio 530/480, 1 h. inhibition, % at 20 µM. 220,000 compounds, 0.74% hits. AID 1434;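 active = mean inhibition across duplicate retests at 20 µM reaching about 50%, limit read from the data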;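 also: inhibitors lower the FRET ratio by blocking Runt binding to CBFb-SMMHC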
eIF4E 4G PPI: eIF4E/eIF4G interaction inhibition in translation initiation | P63073+Q04637 | TR-FRET eIF4E-eIF4GI(517-606) binding, 2 h | inhibition, % at 21.7 µM | 220,000 compounds, 0.37% hits;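 active = inhibition above about 30%, limit read from the data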
Hck Nef conf: Hck-Nef kinase inhibition, confirmation; Recombinant Hck-YEEI:Nef, Z-Lyte FRET kinase assay; 1,300 compounds, 28% hits; calls only at 10 µM; shares compounds with Hck-Nef inh;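 active = average inhibition of at least 50%, with Z-scores no higher than 3 in both the phospho-tyrosine peptide and fluorescence counterscreens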
Hits are given with their value; – = inactive; ? = inconclusive; · = not tested or not shown; + = active, no number.

SMILES	RanGTP-Impb inh	Hck-Nef inh	Runt-CBFb FRET	PERK inh	Runt-SMMHC FRET	eIF4E 4G PPI	Hck Nef conf
O=C(c1ccc(CN2CCc3ccccc3C2)cc1)N1CCc2ccccc2C1	–	–	–	–	–	–	·
COc1cc(S(=O)(=O)N(Cc2ccccn2)Cc2ccco2)ccc1-n1cnnn1	–	–	–	–	–	–	·
CC(=O)c1cccc(NC(=O)CC2S/C(=N/N=C/c3ccccc3)NC2=O)c1 (stereo not drawn)	–	53	–	–	–	–	–
O=C(NC(=S)Nc1ccc(-c2nc3ncccc3o2)cc1)c1ccccc1F	–	52.3	–	–	–	–	–
N#Cc1c2c(c(NCCCN3CCOCC3)n3c1nc1ccccc13)CCC2	–	61	–	–	–	–	·
COc1ccc(-c2n[nH]c(=S)n2Cc2ccco2)cc1	?	–	–	–	–	–	·
Clc1cccc(Cl)c1COc1ccccc1CNn1cnnc1	–	–	·	–	–	–	·
COCCn1c(N)c(C#N)c2nc3ccccc3nc21	71.5	–	107.5	–	57.2	–	·
O=C(Nc1cccc(NC(=O)c2ccc(Br)o2)n1)c1ccc(Br)o1	–	98.1	–	–	–	–	–
CCOc1ccc2nc(NC(=O)c3ccoc3C)sc2c1	–	–	–	–	–	–	·
CCCOc1ccccc1C1C(C(=O)OC)=CN(C(C)C)C=C1C(=O)OC	115	68	86	–	58	–	·
CC(C)c1ccc(NC(=O)C(c2ccc3c(c2)OCO3)N2CCCCC2)cc1 (stereo not drawn)	–	–	–	–	–	–	·
CCCC(=O)Nc1ccc(Cl)c(NC(=O)c2cccc(OC)c2)c1	?	60.4	–	–	–	–	–
O=C(Nc1cnn(Cc2ccccc2)c1)c1cc2nc(-c3ccco3)cc(C(F)(F)F)n2n1	17	–	–	–	–	–	·
Cc1ccc(-n2nc(-c3ccco3)cc2C(=O)O)c(C)c1	–	55	–	–	–	40	–
Cn1c(Cl)c(C(=O)Nc2ccccc2)c2ccccc21	·	–	–	–	–	–	·
C[C@H](NC(=O)c1[nH]cnc1C(=O)Nc1ccc(CNC(=O)OC(C)(C)C)cc1)C(=O)OC(C)(C)C	–	57	–	·	–	–	–
CCCCCCCCCC[N+](C)(C)CC/C=C1/c2ccccc2Sc2ccc(Cl)cc21	–	·	·	·	·	·	·
O=C(CSc1ncnc2c1oc1ccccc12)Nc1cccc(Cl)c1	–	51	–	–	–	–	–
CC(=O)Nc1nc(C)c(-c2csc(Nc3cccc([N+](=O)[O-])c3)n2)s1	?	51	–	–	–	–	–
CN(C)C1(CNCC(O)c2ccccc2)CCCCC1 (stereo not drawn)	–	·	·	·	·	·	·
CCn1c(SCc2nc(-c3ccccc3)no2)nnc1-c1ccco1	–	–	–	–	–	–	·
CSc1nc(-c2ccccc2)[nH]c(=S)c1C(C)=O	–	–	–	–	–	–	·
COc1cccc(/C=N/Nc2ncnc3c2[nH]c2ccc(C)cc23)c1OC	–	66	–	–	–	–	–
COc1ccc(N2C3=C(C(=O)CC(C)(C)C3)C(c3ccccc3OC)C3=C2CC(C)(C)CC3=O)cc1	149	74	–	–	81	–	–
SMILES	RanGTP-Impb inh	Hck-Nef inh	Runt-CBFb FRET	PERK inh	Runt-SMMHC FRET	eIF4E 4G PPI	Hck Nef conf
CCN(CC)CCCNC(=O)c1cc2nc(-c3ccccc3)cc(C(F)(F)F)n2n1	–	·	·	·	·	·	·
CCCS(=O)(=O)N1CCCC(C(=O)NCCc2cccc(C)c2)C1 (stereo not drawn)	–	·	·	·	·	·	·
COc1ccc(C=C2C(=O)c3ccccc3C2=O)cc1O	–	105	–	–	–	–	–
O=c1[nH]c2ccccc2nc1/C=C/c1ccc(Cl)cc1	22.7	–	–	–	–	–	·
O=c1[nH]c(O)c(/C=C2\C=Nc3ccccc32)[nH]1	–	60	–	–	–	–	–
Cc1nnc(NC(=O)c2cccc(S(=O)(=O)N3CCOCC3)c2)s1	–	–	–	–	–	–	·
COC(=O)c1cc2c(-c3ccccc3)cc3ccccn3c-2c1C(=O)OC	–	–	–	–	54	–	·
NC(N)=NC(N)=Nc1ccc(SC(F)(F)F)cc1	–	–	–	–	–	–	·
COc1ccc(/C(N)=N/OC(=O)N2CCOCC2)cc1	–	–	–	–	–	–	·
CC(=O)C1C(c2ccc3ncccc3c2)NC(=O)NC1(O)C(F)(F)F (stereo not drawn)	–	52	–	–	–	–	–
O=C(O)c1cc(-c2ccco2)nn1-c1cccc(Cl)c1	–	52	–	–	–	–	–
CCSC1=N/C(=C\c2ccc(C(=O)O)cc2)C(=O)S1	–	–	–	–	–	–	·
Cc1ccc(-n2c(O)c(C=Nc3ccccc3-c3n[nH]c(=S)[nH]c3=O)c3ccccc3c2=O)c(C)c1	–	73.1	–	–	–	–	+
CCSc1nnc(NC(=O)c2ccco2)s1	–	101.5	–	–	–	–	–
C(=C\c1ccco1)/c1ccc2ccccc2n1	–	53.7	–	–	–	–	–
Cc1ccc(S(=O)(=O)/C(C#N)=C/c2c(N3CC(C)OC(C)C3)nc3ccccn3c2=O)cc1 (stereo not drawn)	–	–	–	–	–	–	·
COc1ccc(N2CCN(c3nc(=S)n(-c4ccccc4)c(C)c3C(C)=O)CC2)cc1	91.8	–	–	–	–	–	·
CC1=NNC(=O)/C1=C\c1cn(-c2ccccc2)nc1-c1ccccc1	·	181	–	–	–	–	+
O=C(C1=NN[C@@H]2C(=O)N(c3cccc(C(F)(F)F)c3)C(=O)[C@H]12)c1cnccn1	–	52	–	–	–	–	–
COCCNC(=O)/C(C#N)=C/c1c(N2CCN(c3ccccc3)CC2)nc2c(C)cccn2c1=O	29.1	·	·	·	·	·	·
N#CC1(NC(=O)COC(=O)c2ccccc2SCC(=O)N2CCCC2)CCCCC1	–	·	·	·	·	·	·
Clc1cccc(Cl)c1CSc1nnc(CN2CCOCC2)n1-c1ccccc1	–	–	–	–	–	–	·
O=C(CCNS(=O)(=O)c1cccc2nsnc12)NCc1ccccc1	–	·	·	·	·	·	·
Cc1ccc(CNC(=O)C2(S(=O)(=O)c3ccccc3)CC=CC2)cc1	–	·	·	·	·	·	·
O=C(COc1cccnc1[N+](=O)[O-])Nc1ccc(S(=O)(=O)N2CCOCC2)cc1	–	–	–	–	–	–	·
Cc1cccn2c(=O)c(/C=C(\C#N)C(N)=O)c(N3CCN(c4ccccc4)CC3)nc12	–	·	·	·	·	·	·
O=C(O)c1ccc(N/N=C/c2ccc(-c3ccc(Br)cc3)o2)cc1	70	·	·	·	·	·	·
CCOC(=O)c1c(C)noc1-c1ccc(Br)o1	–	–	–	4.6	–	–	·

Assay outcomes as filed in PubChem.
